Screens as filed in PubChem.
Rows were chosen to be rich in hits. Some 4% of all compounds tested hit in one or more screens of this group.
Mdm2 ligase inh = MDM2-luciferase reporter signal enhancers, primary screen, MDM2 E3 ligase inhibitor project, cell-based, luminescence, 1536-well; signal enhancement, % at 5 µM; 210,000 tested, 0.11% active; E3 ubiquitin-protein ligase Mdm2 (Homo sapiens), Q00987; cell-based MDM2 ubiquitination luciferase reporter, 2 h; 0 = plate control, 100 = twice control, blank-subtracted;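 active means signal enhancement of 30% or more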;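 further: luminescence tracks abundance of the self-degrading MDM2-luciferase fusion protein; higher signal means inhibition of MDM2 E3 ligase activity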
Target sequence (Q00987 whole entry, looked up, the tested form may be a part): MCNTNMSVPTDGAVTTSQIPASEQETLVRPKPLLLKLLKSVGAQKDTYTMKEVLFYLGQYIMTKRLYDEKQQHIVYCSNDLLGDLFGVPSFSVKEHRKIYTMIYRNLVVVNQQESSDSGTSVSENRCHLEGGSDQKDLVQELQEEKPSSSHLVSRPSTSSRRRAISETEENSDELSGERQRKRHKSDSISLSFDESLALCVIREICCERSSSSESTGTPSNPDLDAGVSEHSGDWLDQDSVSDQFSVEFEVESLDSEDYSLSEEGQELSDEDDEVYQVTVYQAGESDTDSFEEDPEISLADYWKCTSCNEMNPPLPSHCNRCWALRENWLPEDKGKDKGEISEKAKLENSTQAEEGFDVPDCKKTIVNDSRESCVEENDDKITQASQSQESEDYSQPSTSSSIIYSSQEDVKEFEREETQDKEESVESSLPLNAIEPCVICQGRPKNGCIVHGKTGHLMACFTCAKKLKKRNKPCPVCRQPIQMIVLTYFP
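Assay system: mammalian cells stably expressing self-ubiquitinating, self-degrading MDM2 E3–luciferase fusion. Quantity: 2000 cells in each well. Medium: DMEM culture medium. Compound dosing: single-point 5 µM. Timing: cell settling 4 h, compound treatment 2 h, both 37 °C. Technique: luciferase luminescence. Read-out basis: percent signal gain over controls, blank-subtracted. Benchmarks: plate controls and plate blanks.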
Yeast growth inh = growth inhibitors of yeast BB579 in restrictive medium, primary screen, yeast lifespan-shortening project, S. cerevisiae. OD615, 48 h. inhibition, % at 10 µM. 140,000 tested, 0.51% active. AID 804, 2007;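 active means inhibition above a set limit, 3 SD over the mean compound inhibition, cut at about 44% in these data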
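test system = yeast BB579 (DeaD) | buffer or medium = restrictive CSMM-D medium | doses = single compound dose of 10 µM, 0.25% DMSO final | times = 4 h preincubation and 48 h exposure at 30 °C | technique = culture absorbance at 615 nm | benchmarks = amphotericin B 10 µg/mL, positive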
Measles CPE = compounds protecting cells from measles virus cytopathic effect, primary screen, measles RdRp inhibitor project, single point, MLSMR library, absorbance; Measles virus-infected cells, CPE protection; protection (pct of control), % at 4 µM; 140,000 tested, 1.5% active; AID 841, 2007; in the data active means protection mostly above about 24%, no sharp cut-off; inactive means mostly below about 26%
Yeast life ext = compounds extending yeast replicative lifespan, primary screen, S. cerevisiae, OD615; S. cerevisiae growth with nicotinamide; deaD strain in restrictive glucose medium; 130,000 tested, 0.68% active; inhibition of the nicotinamide effect, % at 10 µM;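 active means inhibition above a set limit, placed 3 SD over the median of all compounds, cut at about 26% in these data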
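System: DeaD-strain S. cerevisiae / Buffer or medium: CSMM-D, restrictive glucose (dextrose) synthetic minimal medium / Probe or stimulus: nicotinamide, 1.5 mM, co-present with compound / Compound: one concentration, 10 µM, DMSO 0.25% / Incubation: 48 h compound exposure at 30 °C, humidified / Technique: optical density (absorbance) at 615 nm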
Insulin prom inh = inhibitors of insulin promoter-driven GFP, primary screen, imaging, TRM-6 cells, eGFP reporter, cell count. reporter expression induced with tamoxifen. inhibition, % at 2 µM. 130,000 tested, 0.9% active;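 active means inhibition above the mean plus 3 SD, with well images judged a real hit on visual review, cut at about 60% in these data, passing the limit was not always enough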
RAM inhibit = inhibitors of the yeast RAM network, primary screen, dse1pr::URA3 reporter, 5-FOA selection; 190,000 tested, 1.8% active; inhibition, % at 50 µM; S. cerevisiae dse1pr::URA3 reporter, 5-FOA growth OD615, 2 d; analog-sensitive cbk1-as2 kinase mutant strain;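 active means inhibition above a set limit, 3 SD over mean compound inhibition, cut at about 8.4% in these data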;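 further: inhibition rescues growth on 5-FOA so higher OD means more RAM inhibition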
Of the large screens only hits and unclear results are named; the others gave an inactive call.

Cc1ccc(C(=O)NCC(=O)OCC(=O)Nc2ccccc2[N+](=O)[O-])cc1	none
O=C(NCc1ccccc1)N[C@@H](Cc1c[nH]c2ccccc12)C(=O)O	Insulin prom inh 75.0
Cc1cc(C)nc(NNC(=O)c2ccccc2O)n1	none (no result: Yeast growth inh, Measles CPE, Yeast life ext)
Cc1ccc(C)c(S(=O)(=O)N2C(=S)NC(=O)C2CC(C)C)c1 (stereo not drawn)	Measles CPE 40.5
Fc1ccc(-n2nnnc2-c2cnc(-c3cccs3)nc2C(F)(F)F)cc1	none (no result: Insulin prom inh)
CCC1CCCCN1C(=O)CSc1nnc(-c2ccco2)o1 (stereo not drawn)	Insulin prom inh 85.7
CCc1ccc(NC(=O)N(Cc2ccco2)C(C)c2cccs2)cc1 (stereo not drawn)	RAM inhibit 11
CC1=NNC(=O)C1CCC(=O)N/N=C/C(Br)=C/c1ccccc1 (stereo not drawn)	Yeast life ext 34.7 (no result: Insulin prom inh)
CN(C)S(=O)(=O)c1cccc(C(=O)OCC(=O)Nc2sccc2C#N)c1	none
COc1ccc(-c2ccc(=O)n(Cc3cc(=O)n4ccccc4n3)n2)cc1	Measles CPE 32.1
O=C(Oc1cc(=O)n2ccccc2n1)c1ccccc1	Yeast life ext 43
O=C(NN=C1CCCCCCC1)c1ccc(F)cc1	none (no result: Yeast growth inh, Measles CPE, Yeast life ext)
CC1(C)Cc2c(cnn2-c2ccccc2)-c2c1c1ccccc1n2CC(O)CBr (stereo not drawn)	none
Cc1cccc(NC(=S)NC(=O)C(c2ccccc2)c2ccccc2)n1	Insulin prom inh 72 (no result: Mdm2 ligase inh, Yeast growth inh, Measles CPE, Yeast life ext, RAM inhibit)
COC(=O)C1(C)Nc2ccccc2C(=O)N1c1ccccc1C (stereo not drawn)	Measles CPE 41 (no result: Insulin prom inh)
CCCCSc1nc(C)[nH]c1[N+](=O)[O-]	Insulin prom inh 75.0
Cc1ccc(S(=O)(=O)c2cc3ccccc3oc2=Nc2ccc3c(c2)OCCO3)cc1	none
COc1cc(OC)cc(C(=O)OCc2cc3ccccc3[nH]c2=O)c1	Insulin prom inh 71
Cc1cccc(-n2c(SCc3ccc([N+](=O)[O-])cc3)nnc2-c2c[nH]c3ccccc23)c1	none (no result: Yeast growth inh, Measles CPE, Yeast life ext)
O=C(c1ccc(F)cc1)N1CCN(c2cc(=O)[nH]nc2-c2ccccc2)CC1	Measles CPE 39.5
CC(=O)Nc1ccc2nc(NC(=O)COc3ccccc3Cl)sc2c1	RAM inhibit 9.9 (no result: Yeast growth inh, Measles CPE, Yeast life ext)
Cc1ccccc1/C=N/N1CCN(c2ccccc2)CC1	none
COc1ccc(C(C#N)N2N=C(c3ccccc3)CC2c2ccccc2)cc1OC (stereo not drawn)	none
O=C(CSc1nnnn1-c1cccc2ccccc12)N1CCOCC1	Measles CPE 36.2
CCOC(=O)c1nn(-c2ccc(OCC)cc2)c2nc(-c3cccc(OC)c3)c(C#N)c(=O)n12	RAM inhibit 9.7
CCOC(=O)C(=O)Nc1nnc(CCc2ccccc2)s1	none (no result: Yeast life ext)
CCCCCC(=O)Nc1cccc(C2=NOC3(C2)C[C@@H](C(N)=O)N(C(=O)C2(C)CC2)C3)c1 (stereo partly drawn)	none (no result: Yeast growth inh, Measles CPE, Yeast life ext, Insulin prom inh, RAM inhibit)
COc1cc(-c2nnc(SCC(=O)c3ccc(C)cc3)o2)cc(OC)c1OC	none
COCCCN(C(=S)Nc1cc(Cl)cc(Cl)c1)C(C)c1ccncc1 (stereo not drawn)	Yeast life ext 41.4
COc1ccccc1NC(=O)c1cc(Sc2nncn2C)nc2ccccc12	none (no result: Insulin prom inh)
C=CCNc1nc(S(=O)Cc2ccc(C)cc2)nc2c1CCCC2 (stereo not drawn)	Insulin prom inh 73 (no result: Yeast growth inh, Measles CPE, Yeast life ext)
COc1ccc(NC(=O)COC(=O)Cc2c(F)cccc2Cl)cc1OC	none (no result: Yeast growth inh, Measles CPE, Yeast life ext, Insulin prom inh)
CCOC(=O)C1CCN(S(=O)(=O)c2ccc(CC)cc2)CC1	none
O=C(N1CCN=C1SCc1cccnc1)C12CC3CC(CC(C3)C1)C2	none (no result: Insulin prom inh)
Clc1ccccc1/C=N/NC1=Nc2cccc3cccc1c23	Mdm2 ligase inh 346.3
